MrgX1 antag = antagonists of human MrgX1 receptor, primary screen, HEK293 cells, Fluo-4 calcium flux; 310,000 tested, 1.3% active; B-score at 10 µM; Mas-related G-protein coupled receptor member X1 (Homo sapiens), Q96LB2; BAM8-22 antagonism; active compounds read low;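 active means calcium-response B-score plate-corrected more than 3 library SD below zero, starting fluorescence within 5 deviations, no agonist response on first addition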;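 further: peak minus trough fluorescence over baseline after final BAM8-22 challenge near maximal dose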
Target sequence (Q96LB2 whole entry, looked up): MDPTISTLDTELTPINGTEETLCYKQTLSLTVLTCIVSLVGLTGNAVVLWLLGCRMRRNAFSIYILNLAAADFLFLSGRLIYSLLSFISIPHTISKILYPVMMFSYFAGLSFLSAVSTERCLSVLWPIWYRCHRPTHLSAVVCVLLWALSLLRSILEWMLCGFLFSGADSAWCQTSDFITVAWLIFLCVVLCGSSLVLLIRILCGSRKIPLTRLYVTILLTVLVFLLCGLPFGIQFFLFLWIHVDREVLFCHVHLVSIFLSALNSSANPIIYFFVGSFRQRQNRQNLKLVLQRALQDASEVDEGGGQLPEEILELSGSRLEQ
RGS4 inh = RGS4 inhibitors, primary screen, cell-based, HEK293 M3R inducible RGS4, calcium flux; Regulator of G-protein signaling 4 (Homo sapiens), P49798; Fluo-4 calcium flux; active compounds read high; triggered by carbachol at its EC20; B-score at 10 µM; 310,000 tested, 0.45% active;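 active means B-score, a plate-corrected calcium signal, over three deviations above library mean, with baseline fluorescence within five deviations of library mean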;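 further: RGS4 expression induced by doxycycline in cells with stable M3 receptor; B-score is computed from the integrated fluorescence ratio over baseline after carbachol; higher B-score means a larger calcium signal and so more RGS4 inhibition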
Target sequence (P49798 whole entry, looked up): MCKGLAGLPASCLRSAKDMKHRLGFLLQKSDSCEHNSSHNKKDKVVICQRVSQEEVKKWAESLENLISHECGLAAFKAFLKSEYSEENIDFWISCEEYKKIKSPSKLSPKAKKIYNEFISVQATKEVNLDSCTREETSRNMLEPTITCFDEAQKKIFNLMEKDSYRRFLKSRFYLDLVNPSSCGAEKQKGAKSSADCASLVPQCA
MrgX1 agonist = agonists of human MrgX1 receptor, primary screen, HEK293 cells, Fluo-4 calcium flux | Mas-related G-protein coupled receptor member X1 (Homo sapiens), Q96LB2 | Fluo-4 calcium fluorescence, agonist mode; active compounds read high | B-score at 10 µM | 310,000 tested, 0.44% active;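 active means calcium response B-score plate-corrected fluorescence ratio at least 3 library SD, with starting fluorescence B-score inside 5 SD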
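Test system: Stable human MrgX1 HEK293 cell line | Schedule: Overnight plating before 1 h dye loading | Read-out basis: Baseline-normalised fluorescence change ratio, B-scored | Detection: Kinetic calcium dye fluorescence, Fluo-4 NW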
MrgX1 allo act = positive allosteric modulators of MrgX1, primary screen, HEK293 cells, Fluo-4 calcium flux. 310,000 tested, 0.63% active. AID 588675, 2011. FDSS; active compounds read high. B-score at 10 µM;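 active means plate-corrected calcium response at least 3 library SD above typical, normal starting fluorescence, not activating the receptor alone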;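 further: compound read alongside a low EC10 to EC30 dose of BAM8-22 agonist; peak minus trough fluorescence over baseline measured at the second addition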
RGS4 pot = RGS4 potentiators or activators, primary screen, cell-based, HEK293 M3R inducible RGS4, calcium flux; 310,000 tested, 0.92% active; B-score at 10 µM; carbachol calcium flux Fluo4; active compounds read low;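 active means B-score of the integrated calcium signal more than 4 SD below the library mean, with starting fluorescence not abnormally high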;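 further: negative B-score means reduced calcium response which marks RGS4 activation or potentiation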
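Material: M3R-expressing HEK293 line, RGS4 induced by doxycycline | Schedule: Overnight RGS4 induction, 30 min dye load 37 °C, 20 min compound RT | Measured by: Fluo4 fluorescence kinetic imaging of calcium | Read-out: Integrated calcium ratio converted to B score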
RGS4 act valid = reduced carbachol calcium response, RGS4-induced M3R cells, confirmation, RGS4 activator project, cell-based, HEK293 M3R/RGS4 inducible, calcium flux, duplicate | shares compounds with RGS4 pot | carbachol calcium flux Fluo4 | inhibition, % at 10 µM | 1,100 tested, 89% active | AID 602282, 2012;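 active means inhibition above 3 SD of the buffer control wells, cut at about 41% in these data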;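 further: signal is the integrated peak-minus-minimum Fluo4 fluorescence over baseline ratio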
RGS4 act ctr = RGS4 activator counter-screen hit in non-induced cells. 1,100 tested, 82% active. HEK293 M3R non-induced RGS4, Fluo4 calcium flux; after carbachol challenge at its EC90. inhibition, % at 10 µM. shares compounds with RGS4 pot. AID 602283;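 active means inhibition exceeding 3 SD of buffer-only control wells, cut at about 26% in these data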;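 further: percent drop in integrated peak-minus-baseline over baseline Fluo4 ratio after carbachol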
Numbers without * were called inactive; i = inactive; nt = not tested or not shown. Most compounds without a hit are left out; they make up all but 3.5% or so of the library.

SMILES | MrgX1 antag | RGS4 inh | MrgX1 agonist | MrgX1 allo act | RGS4 pot | RGS4 act valid | RGS4 act ctr
Cc1ccc(S(=O)(=O)NCC2CCC(C(=O)O)CC2)cc1 (stereo not given) | i | i | i | i | i | nt | nt
CN(C)CCN(Cc1ccccc1)c1ccnc(N(C)C)c1C#N | i | i | i | i | i | nt | nt
CC(C)CN1CCN=C1Nc1ccccc1 | i | i | i | i | i | nt | nt
Cc1ccccc1/C=C/C(=O)N1CCOCC1 | i | i | i | i | i | nt | nt
CC(=O)Nc1ccc(NC(=O)C(C)OC(=O)CCC2CCCC2)cc1 (stereo not given) | i | i | i | i | i | nt | nt
Cc1nnc(SCC(=O)NC(=O)NC(C)C)s1 | i | i | i | i | i | nt | nt
Cc1ccc(C(=O)c2cnc3ccccc3c2-c2ccccc2)cc1 | i | i | i | i | -8.33* | 77.5* | 57.8*
Oc1ccc(/C=N/Nc2nc(-c3cccnc3)nc3ccccc23)c(O)c1 | i | i | i | i | i | nt | nt
COc1ccc(Cc2nnc(NC(=O)c3ccccc3C)s2)cc1 | i | i | i | i | i | nt | nt
CN1C(=O)/C(=C\c2ccc(N(C)C)cc2)OC1=S | i | i | 63.1* | i | i | nt | nt
COc1ccc(/C=N/NC(=O)c2ccc(N(C)S(=O)(=O)c3ccccc3)cc2)c(OC)c1 | i | i | i | i | i | nt | nt
COc1cc(-c2cc(=O)c3c(O)c(OC)c(OC)cc3o2)cc(OC)c1O | i | i | i | i | -8.28* | 0.0 | 0.0
CC(C)=CCc1c2c(c3occ(-c4ccc(O)cc4)c(=O)c3c1O)C=CC(C)(C)O2 | i | i | i | i | i | nt | nt
CC1CCN(S(=O)(=O)c2ccc3c(ccn3CCC(=O)NC(C)C)c2)CC1 | i | i | i | i | -7.88* | 0.0 | 0.0
COc1ccc(S(=O)(=O)N2CCC(N3CCN(Cc4ccccc4)CC3)CC2)cc1 | i | i | i | i | -8.02* | 86.5* | 49.8*
Cn1cccc1C(=O)NCC1CCCCC1 | i | i | i | i | i | nt | nt
O=C(CN1CCN(CCOCCO)CC1)N1c2ccccc2Sc2ccc(Cl)cc21 | i | i | i | i | -9.11* | 88.5* | 63.8*
CC1CCCCC1NC(=O)CN1C(=O)CSc2cc(S(=O)(=O)N3CCCCCC3)ccc21 (stereo not given) | i | i | i | i | i | nt | nt
C#CC[N+]1(CC#Cc2ccccc2)CCCCC1 | i | i | i | i | i | nt | nt
Cc1cc(C)c2[nH]c(C)c(CN3CCCCCC3)c(=O)c2c1 | i | i | i | i | -10.9* | 42.0* | 83.8*
CC(C)N(CCc1ccncc1)C(=S)Nc1ccc(F)c(Cl)c1 | i | i | i | i | i | nt | nt
COc1ccc(C(C)=O)cc1COC(=O)C1CC(=O)N(Cc2ccccc2)C1 (stereo not given) | i | i | i | i | i | nt | nt
COc1ccc(-c2nc(CS(=O)CC(=O)N3CCOCC3)c(C)o2)cc1OC (stereo not given) | i | i | i | i | i | nt | nt
OCC1(Cc2ccccc2)CCCN(Cc2c[nH]c3ccccc23)C1 (stereo not given) | i | i | i | i | i | nt | nt
CCc1ccccc1NC(=S)N(CCc1ccncc1)C(C)C | i | i | i | i | i | nt | nt
SMILES | MrgX1 antag | RGS4 inh | MrgX1 agonist | MrgX1 allo act | RGS4 pot | RGS4 act valid | RGS4 act ctr
CCOC(=O)C1(CCOc2ccccc2)CCN(Cc2cccn2-c2ncccn2)CC1 | i | i | i | i | -8.08* | 54.0* | 83.8*
CCOC(=O)CN/C=C(\C#N)c1ccccc1 | i | i | i | i | i | nt | nt
CCn1c(C)c(C)c2cc(C(=O)Nc3cccc(Cl)c3)ccc21 | i | i | i | i | -7.74* | 61.0* | 0.0
Nn1c(SCC(=O)Nc2ccccc2Br)nnc1-c1ccco1 | i | i | i | i | i | nt | nt
COC(=O)c1ccc(/C=C2\CCn3c2nc2cc(C(=O)O)ccc2c3=O)cc1 | i | i | i | i | i | nt | nt
CCOCCCn1c(=S)[nH]c2cc(C(=O)NCCc3ccccc3)ccc2c1=O | i | i | i | i | i | nt | nt
COc1ccc(OC)c2sc(NC(=O)CCS(=O)(=O)c3ccccc3)nc12 | i | i | i | i | i | nt | nt
COc1ccc(-c2cc(-c3nnc(COC(=O)c4ccc(O)cc4)o3)c3ccccc3n2)cc1OC | i | i | i | i | -7.72* | 61.5* | 0.0
CN1CCC(Oc2ccc(Sc3ccccc3)cc2)CC1 | i | i | i | i | -8.21* | 86.0* | 41.3*
COCCC(=O)N1CCC(Oc2ccc(C(=O)NCc3cccc(C)n3)cc2)CC1 | i | i | i | i | i | nt | nt
CCOC(=O)C1=C(N)n2c(s/c(=C/c3ccco3)c2=O)=C(C(=O)OC)C1c1ccco1 (stereo not given) | -5.74* | i | i | i | i | nt | nt
Cc1cccc(S(=O)(=O)N2CCN(Cc3ccc4c(c3)OCO4)CC2)c1 | i | i | i | i | -10.1* | 67.5* | 83.8*
COC(=O)NC(=S)Nc1ccc(Oc2ccc(Cl)cc2Cl)c(Cl)c1 | i | i | i | i | -7.77* | 92.5* | 70.3*
